# Experimental data published in ChEMBL document CHEMBL3352188, “Synthesis, antimicrobial and molecular docking studies of enantiomerically pure N-alkylated β-amino alcohols from phenylpropanolamines” (2014).
# How the values were obtained:
# Candida albicans [1] = test: Antimicrobial activity against Candida albicans MTCC 227 after 48 to 72 hrs by two fold dilution method; type: functional
# Method in brief: (§1)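 Yeast was grown in Sabouraud dextrose broth at 28 °C for 48 h and tested per CLSI reference methods. Two-fold serial dilutions from 1000 to 7.81 µg/mL, compound in DMSO (2%), in 96-well plates, incubated 48–72 h at 28 °C. MIC was the lowest concentration with no visible fungal growth. Ketoconazole was the positive control.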
# Malassezia pachydermatis [2] = test: Antimicrobial activity against Malassezia pachydermatis after 48 to 72 hrs by two fold dilution method; type: functional; method in brief: as §1
# Candida albicans [3] = test: Antimicrobial activity against Candida albicans MTCC 227 at 1 mg/disc after 24 hrs by disc diffusion assay; type: functional
# Malassezia pachydermatis [4] = test: Antimicrobial activity against Malassezia pachydermatis at 1 mg/disc after 24 hrs by disc diffusion assay; type: functional
# Pseudomonas aeruginosa [5] = test: Bactericidal activity against Pseudomonas aeruginosa MTCC 741 after 24 hrs by two fold dilution method; type: functional; settings: MTCC 741, 24 h
# Method in brief: (§2)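 Tubes held 5 mL MHB with two-fold dilutions from 1000 to 7.81 µg/mL and were inoculated with 5 × 10^5 to 1 × 10^6 cells in 0.1 mL MHB, incubated without shaking. Turbidity was checked at 20 h, tubes vortexed and re-incubated 4 h.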
# [6] = system: Salmonella enterica subsp. enterica serovar Paratyphi B; test: Bactericidal activity against Salmonella paratyphi B after 24 hrs by two fold dilution method; type: functional; method in brief: as §2
# Shigella flexneri [7] = test: Antimicrobial activity against Shigella flexneri MTCC 1457 at 1 mg/disc after 24 hrs by disc diffusion assay; type: functional
# Method in brief: (§3)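 Disc diffusion on Mueller Hinton agar. Inoculum was grown in MHB for 24 h at 37 °C, swabbed onto the plates and dried for 10 min. Discs with 1 mg compound were left 30 min at room temperature for diffusion, then incubated at 37 °C for 24 h. Inhibition zone was read in mm; run twice. Solvent was the negative control, streptomycin the positive control.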
# Staphylococcus aureus [8] = test: Antimicrobial activity against […] Staphylococcus aureus MTCC 96 at 1 mg/disc after 24 hrs by disc diffusion assay; type: functional; method in brief: as §3
# Staphylococcus aureus [9] = test: Antimicrobial activity against methicillin-resistant Staphylococcus aureus MTCC 96 after 24 hrs by two fold dilution method; type: functional; settings: MTCC 96, 24 h
# Method in brief: (§4)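 Broth two-fold serial dilution in 96-well plates from 1000 to 7.81 µg/mL, compound in DMSO (2%). Inoculum was grown in MHB for 24 h at 37 °C; plates were incubated 24 h at 37 °C. 5 µL of broth was spotted onto MHA; MIC was the lowest concentration with no visible growth on agar. Streptomycin was the positive control.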
# Klebsiella aerogenes [10] = test: Antimicrobial activity against Enterobacter aerogenes MTCC 111 at 1 mg/disc after 24 hrs by disc diffusion assay; type: functional; method in brief: as §3
# Bacillus subtilis [11] = test: Bactericidal activity against Bacillus subtilis MTCC 441 after 24 hrs by two fold dilution method; type: functional; settings: MTCC 441, 24 h; method in brief: as §2
# Proteus vulgaris [12] = test: Antimicrobial activity against Proteus vulgaris MTCC 1771 at 1 mg/disc after 24 hrs by disc diffusion assay; type: functional; method in brief: as §3
# Shigella flexneri [13] = test: Antimicrobial activity against Shigella flexneri MTCC 1457 after 24 hrs by two fold dilution method; type: functional; settings: MTCC 1457, 24 h; method in brief: as §4
# Shigella flexneri [14] = test: Bactericidal activity against Shigella flexneri MTCC 1457 after 24 hrs by two fold dilution method; type: functional; settings: MTCC 1457, 24 h; method in brief: as §2
# Klebsiella aerogenes [15] = test: Antimicrobial activity against Enterobacter aerogenes MTCC 111 after 24 hrs by two fold dilution method; type: functional; settings: MTCC 111, 24 h; method in brief: as §4
# [16] = system: Salmonella enterica subsp. enterica serovar Paratyphi B; test: Antimicrobial activity against Salmonella paratyphi B at 1 mg/disc after 24 hrs by disc diffusion assay; type: functional; method in brief: as §3
# Bacillus subtilis [17] = test: Antimicrobial activity against Bacillus subtilis MTCC 441 at 1 mg/disc after 24 hrs by disc diffusion assay; type: functional; method in brief: as §3
# Staphylococcus aureus [18] = test: Bactericidal activity against Staphylococcus aureus MTCC 96 after 24 hrs by two fold dilution method; type: functional; settings: MTCC 96, 24 h; method in brief: as §2
# Salmonella typhimurium [19] = test: Bactericidal activity against Salmonella typhimurium MTCC 1251 after 24 hrs by two fold dilution method; type: functional, Salmonella enterica subsp. enterica serovar Typhimurium; settings: Salmonella enterica, MTCC 1251, 24 h; method in brief: as §2
# Klebsiella aerogenes [20] = test: Bactericidal activity against Enterobacter aerogenes MTCC 111 after 24 hrs by two fold dilution method; type: functional; settings: MTCC 111, 24 h; method in brief: as §2
# Micrococcus luteus [21] = test: Antimicrobial activity against Micrococcus luteus MTCC 106 at 1 mg/disc after 24 hrs by disc diffusion assay; type: functional; method in brief: as §3
# [22] = system: Salmonella enterica subsp. enterica serovar Paratyphi B; test: Antimicrobial activity against Salmonella paratyphi B after 24 hrs by two fold dilution method; type: functional; method in brief: as §4
# Klebsiella pneumoniae [23] = test: Antimicrobial activity against Klebsiella pneumoniae MTCC 109 after 24 hrs by two fold dilution method; type: functional; settings: MTCC 109, 24 h; method in brief: as §4
# Micrococcus luteus [24] = test: Bactericidal activity against Micrococcus luteus MTCC 106 after 24 hrs by two fold dilution method; type: functional; settings: MTCC 106, 24 h; method in brief: as §2
# Salmonella typhimurium [25] = test: Antimicrobial activity against Salmonella typhimurium MTCC 1251 at 1 mg/disc after 24 hrs by disc diffusion assay; type: functional, Salmonella enterica subsp. enterica serovar Typhimurium; method in brief: as §3
# Candida albicans [26] = test: Fungicidal activity against Candida albicans MTCC 227 after 48 to 72 hrs by two fold dilution method; type: functional
# Malassezia pachydermatis [27] = test: Fungicidal activity against Malassezia pachydermatis after 48 to 72 hrs by two fold dilution method; type: functional
# Staphylococcus aureus [28] = test: Bactericidal activity against methicillin-resistant Staphylococcus aureus MTCC 96 after 24 hrs by two fold dilution method; type: functional; settings: MTCC 96, 24 h; method in brief: as §2
# Klebsiella pneumoniae [29] = test: Bactericidal activity against Klebsiella pneumoniae MTCC 109 after 24 hrs by two fold dilution method; type: functional; settings: MTCC 109, 24 h; method in brief: as §2
# Staphylococcus aureus [30] = test: Antimicrobial activity against Staphylococcus aureus MTCC 96 after 24 hrs by two fold dilution method; type: functional; settings: MTCC 96, 24 h; method in brief: as §4
# Pseudomonas aeruginosa [31] = test: Antimicrobial activity against Pseudomonas aeruginosa MTCC 741 after 24 hrs by two fold dilution method; type: functional; settings: MTCC 741, 24 h; method in brief: as §4
# Proteus vulgaris [32] = test: Bactericidal activity against Proteus vulgaris MTCC 1771 after 24 hrs by two fold dilution method; type: functional; settings: MTCC 1771, 24 h; method in brief: as §2
# Micrococcus luteus [33] = test: Antimicrobial activity against Micrococcus luteus MTCC 106 after 24 hrs by two fold dilution method; type: functional; settings: MTCC 106, 24 h; method in brief: as §4
# Bacillus subtilis [34] = test: Antimicrobial activity against Bacillus subtilis MTCC 441 after 24 hrs by two fold dilution method; type: functional; settings: MTCC 441, 24 h; method in brief: as §4
# Salmonella typhimurium [35] = test: Antimicrobial activity against Salmonella typhimurium MTCC 1251 after 24 hrs by two fold dilution method; type: functional, Salmonella enterica subsp. enterica serovar Typhimurium; settings: Salmonella enterica, MTCC 1251, 24 h; method in brief: as §4
# Proteus vulgaris [36] = test: Antimicrobial activity against Proteus vulgaris MTCC 1771 after 24 hrs by two fold dilution method; type: functional; settings: MTCC 1771, 24 h; method in brief: as §4
# Pseudomonas aeruginosa [37] = test: Antimicrobial activity against Pseudomonas aeruginosa MTCC 741 at 1 mg/disc after 24 hrs by disc diffusion assay; type: functional; method in brief: as §3
# Staphylococcus aureus [38] = test: Antimicrobial activity against Staphylococcus aureus MTCC 96 at 1 mg/disc after 24 hrs by disc diffusion assay; type: functional; method in brief: as §3
# Klebsiella pneumoniae [39] = test: Antimicrobial activity against Klebsiella pneumoniae MTCC 109 at 1 mg/disc after 24 hrs by disc diffusion assay; type: functional; method in brief: as §3
compound,measurement,setting,value
CC(=O)N1CCN(c2ccc(OCC3COC(Cn4ccnc4)(c4ccc(Cl)cc4Cl)O3)cc2)CC1 (configuration not stated) [KETOCONAZOLE],MIC,Candida albicans [1],25 µg/mL
same,MIC,Malassezia pachydermatis [2],25 µg/mL
same,inhibition zone (IZ),Candida albicans [3],28 mm
same,inhibition zone (IZ),Malassezia pachydermatis [4],26 mm
C[C@H](N[C@H](C)c1ccccc1)[C@H](O)c1ccccc1.Cl,MBC,Pseudomonas aeruginosa [5],125 µg/mL
same,MBC,[6],250 µg/mL
same,MIC,Candida albicans [1],125 µg/mL
same,inhibition zone (IZ),Shigella flexneri [7],16 mm
same,inhibition zone (IZ),Staphylococcus aureus [8],11 mm
same,MIC,Staphylococcus aureus [9],250 µg/mL
same,inhibition zone (IZ),Klebsiella aerogenes [10],13 mm
same,MBC,Bacillus subtilis [11],125 µg/mL
same,inhibition zone (IZ),Proteus vulgaris [12],12 mm
same,MIC,Shigella flexneri [13],250 µg/mL
same,MBC,Shigella flexneri [14],500 µg/mL
same,MIC,Klebsiella aerogenes [15],125 µg/mL
same,inhibition zone (IZ),[16],14 mm
same,inhibition zone (IZ),Bacillus subtilis [17],14 mm
same,MBC,Staphylococcus aureus [18],62.5 µg/mL
same,MBC,Salmonella typhimurium [19],500 µg/mL
same,MBC,Klebsiella aerogenes [20],250 µg/mL
same,inhibition zone (IZ),Micrococcus luteus [21],14 mm
same,MIC,[22],125 µg/mL
same,MIC,Malassezia pachydermatis [2],125 µg/mL
same,MIC,Klebsiella pneumoniae [23],250 µg/mL
same,MBC,Micrococcus luteus [24],250 µg/mL
same,inhibition zone (IZ),Salmonella typhimurium [25],11 mm
same,MFC,Candida albicans [26],125 µg/mL
same,MFC,Malassezia pachydermatis [27],125 µg/mL
same,MBC,Staphylococcus aureus [28],500 µg/mL
same,MBC,Klebsiella pneumoniae [29],500 µg/mL
same,MIC,Staphylococcus aureus [30],62.5 µg/mL
same,inhibition zone (IZ),Candida albicans [3],14 mm
same,MIC,Pseudomonas aeruginosa [31],62.5 µg/mL
same,MBC,Proteus vulgaris [32],500 µg/mL
same,MIC,Micrococcus luteus [33],125 µg/mL
same,MIC,Bacillus subtilis [34],125 µg/mL
same,MIC,Salmonella typhimurium [35],250 µg/mL
same,MIC,Proteus vulgaris [36],250 µg/mL
same,inhibition zone (IZ),Pseudomonas aeruginosa [37],16 mm
same,inhibition zone (IZ),Staphylococcus aureus [38],16 mm
same,inhibition zone (IZ),Malassezia pachydermatis [4],15 mm
same,inhibition zone (IZ),Klebsiella pneumoniae [39],13 mm
CC[C@@H](N[C@@H](C)[C@H](O)c1ccccc1)c1ccccc1.Cl,MBC,Pseudomonas aeruginosa [5],62.5 µg/mL
same,MBC,[6],125 µg/mL
same,MIC,Candida albicans [1],31.2 µg/mL
same,inhibition zone (IZ),Shigella flexneri [7],21 mm
same,inhibition zone (IZ),Staphylococcus aureus [8],20 mm
same,MIC,Staphylococcus aureus [9],31.2 µg/mL
same,inhibition zone (IZ),Klebsiella aerogenes [10],21 mm
same,MBC,Bacillus subtilis [11],31.2 µg/mL
same,inhibition zone (IZ),Proteus vulgaris [12],21 mm
same,MIC,Shigella flexneri [13],15.6 µg/mL
same,MBC,Shigella flexneri [14],31.2 µg/mL
same,MIC,Klebsiella aerogenes [15],31.2 µg/mL
same,inhibition zone (IZ),[16],19 mm
same,inhibition zone (IZ),Bacillus subtilis [17],20 mm
same,MBC,Staphylococcus aureus [18],31.2 µg/mL
same,MBC,Salmonella typhimurium [19],31.2 µg/mL
same,MBC,Klebsiella aerogenes [20],62.5 µg/mL
same,inhibition zone (IZ),Micrococcus luteus [21],21 mm
same,MIC,[22],62.5 µg/mL
same,MIC,Malassezia pachydermatis [2],31.2 µg/mL
same,MIC,Klebsiella pneumoniae [23],15.6 µg/mL
same,MBC,Micrococcus luteus [24],62.5 µg/mL
same,inhibition zone (IZ),Salmonella typhimurium [25],20 mm
same,MFC,Candida albicans [26],31.2 µg/mL
same,MFC,Malassezia pachydermatis [27],31.2 µg/mL
same,MBC,Staphylococcus aureus [28],31.2 µg/mL
same,MBC,Klebsiella pneumoniae [29],15.6 µg/mL
same,MIC,Staphylococcus aureus [30],31.2 µg/mL
same,inhibition zone (IZ),Candida albicans [3],22 mm
same,MIC,Pseudomonas aeruginosa [31],62.5 µg/mL
same,MBC,Proteus vulgaris [32],31.2 µg/mL
same,MIC,Micrococcus luteus [33],31.2 µg/mL
same,MIC,Bacillus subtilis [34],31.2 µg/mL
same,MIC,Salmonella typhimurium [35],31.2 µg/mL
same,MIC,Proteus vulgaris [36],31.2 µg/mL
same,inhibition zone (IZ),Pseudomonas aeruginosa [37],18 mm
same,inhibition zone (IZ),Staphylococcus aureus [38],22 mm
same,inhibition zone (IZ),Malassezia pachydermatis [4],24 mm
same,inhibition zone (IZ),Klebsiella pneumoniae [39],23 mm
